Data: paper PMC7032146 (Asian Journal of Pharmaceutical Sciences, 2018)

Assays:
[1] = test system: B16F10 cells; assay: Cellular uptake of NR-loaded micelles; assay type: cell-based; conditions: B16F10, flow cytometry, 1 h and 4 h
[2] = test system: L929 cells; assay: Cellular uptake of NR-loaded micelles; assay type: cell-based
Summary of the method: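 L929 cells (CD44-negative) grown 24 h in DMEM with 10% FBS, then medium replaced with free fluorescent marker NR or micelles loaded with NR at 0.2% drug loading. Incubated at 37 °C for 1, 4 and 8 h, washed thrice with PBS, and viewed by fluorescent inverted microscope. For flow cytometry at 1 and 4 h, cells were PBS-washed, trypsinised, resuspended in PBS, and read at 560/620 nm.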

In the case of `CCN(CC)c1ccc2nc3c4ccccc4c(=O)cc-3oc2c1` [free NR, nile red], the “Intracellular NR concentrations, order” value [1] was “HA-SS-ATRA21/NR micelles > HA-ATRA20/NR micelles > free NR > HA-SS-ATRA21/NR micelles treated with free-HA”, the “Fluorescence intensity of NR (cellular uptake)” value ([2]; L929 (CD44-negative), fluorescent inverted microscope) was “highest” and the “Fluorescence intensity of NR (cellular uptake)” value ([2]; L929, flow cytometry, 1 h and 4 h) was “highest”.
